Measured values published in paper PMC12705676 (Scientific Reports, 2025).
Entries after “also recorded” stand apart in the source; their conditions may differ.

How the values were obtained:
[1] = tested on: HT-29 (human colorectal adenocarcinoma); assay: SRB cytotoxicity assay, HT-29 cells; type: cell-based; settings: for IC50: Homo sapiens, HT-29, 72 h, read-out: IC50 HT-29; for Selectivity index (SI) HT-29: IC50 in GES-1 / IC50 in HT-29
Outline: (§1)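 Cells plated at 3 × 10³ per well and left 24 h to attach at 37 °C, 5% CO₂. Test compound at 0–100 µM from ethanol stocks (1% final ethanol) for 72 h. Fixation in TCA (10% final), staining with 0.1% SRB, dye solubilized in 10 mM Tris, A540. Viability relative to 1% ethanol vehicle. IC50 from a four-parameter logistic fit with 95% CI; triplicate, three independent runs, mean ± SD. SI = IC50 in GES-1 divided by IC50 in the cancer line.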

[2] = tested on: PC-3 (human prostate cancer); assay: SRB cytotoxicity assay, PC-3 cells; type: cell-based; settings: for IC50: Homo sapiens, PC-3, 72 h, read-out: IC50 PC-3; for Selectivity index (SI) PC-3: IC50 in GES-1 / IC50 in PC-3
Outline: as §1

[3] = tested on: AGS (human gastric adenocarcinoma); assay: SRB cytotoxicity assay, AGS cells; type: cell-based; settings: for IC50: Homo sapiens, AGS, 72 h, read-out: IC50 AGS; for Selectivity index (SI) AGS: IC50 in GES-1 / IC50 in AGS
Outline: as §1

[4] = tested on: mitochondrial membrane permeability of cancer cell line; assay: Mitochondrial membrane permeability by flow cytometry; type: cell-based, human; settings: 48 h, Rhodamine 123, flow cytometry
[5] = ABTS radical scavenging assay; type: biochemical; settings: concentration to scavenge 50% of radicals, mean ± SD; for IC50: read-out: ABTS IC50
Outline: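 ABTS radical cation generated by reacting ABTS with potassium persulfate, then diluted to an absorbance of about 0.700 at 732 nm. Test compound at several concentrations was mixed with the ABTS⁺ solution and the fall in absorbance recorded. Percent scavenging was calculated against a solvent control, with ascorbic acid as reference antioxidant. Three independent experiments in triplicate, mean ± SD.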

Hemolysis assay = type: cell-based, human; settings: human, washed human red blood cells, Hemolysis (%), 30 min, 37 °C
Outline: (§2)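 Donor blood was collected in EDTA. RBCs were pelleted at 500 × g for 10 min, washed three times in PBS and resuspended in PBS. Cells were exposed to test compound at 10–300 µg/mL for 30 min at 37 °C with gentle agitation, then spun at 1000 × g for 5 min; supernatant hemoglobin was read at 540 nm. Deionized water defined 100% and PBS 0% hemolysis. Triplicate, three independent repeats.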

human erythrocytes = assay: Hemolysis assay; type: cell-based; settings: for Hemolysis (%): 30 min, 37 °C; for Hemolysis, result in words: 10–300 µg/mL
Outline: as §2

[6] = DPPH radical scavenging assay; type: biochemical; settings: concentration to scavenge 50% of radicals, 15 min, mean ± SD
Outline: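 Test compound solutions (5–400 µg/mL, concentration before mixing) were added to 50 µM ethanolic DPPH and kept 15 min at room temperature in the dark, then read at 517 nm. A blank with solvent in place of compound served as control. IC50 came from linear regression of % scavenging against concentration. Three independent experiments in triplicate, mean ± SD.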

Molecule	IC50 [5] [µM]	IC50 [1] [µM]	IC50 [2] [µM]	IC50 [3] [µM]	Selectivity index (SI) AGS [3]	hemolysis at 30 min, 10 µg/mL (Hemolysis assay) [%]	hemolysis at 30 min, 25 µg/mL (Hemolysis assay) [%]	hemolysis at 30 min, 50 µg/mL (Hemolysis assay) [%]	hemolysis at 30 min, 100 µg/mL (Hemolysis assay) [%]	hemolysis at 30 min, 200 µg/mL (Hemolysis assay) [%]	hemolysis at 30 min, 300 µg/mL (Hemolysis assay) [%]	other results
COc1cccc2c1C(=O)c1c(O)c3c(c(O)c1C2=O)C[C@@](O)(C(C)=O)C[C@@H]3O[C@H]1C[C@H](N)[C@H](O)[C@H](C)O1 [Daunorubicin, reference compound]		15.1 ± 0.5	10.4 ± 0.4	13 ± 0.3	27.1							Selectivity index (SI) HT-29 [1]: 23.3; Selectivity index (SI) PC-3 [2]: 33.9
CC1(C)C2CC[C@]1(C)C(=O)/C2=C/c1cc2ccccc2o1 [Compound 9, (1S,3E)-3-[(1-benzofuran-2-yl)methylidene]-1,7,7-trimethylbicyclo[2.2.1]heptan-2-one]	954.7 ± 2.7	76.3 ± 0.2	97 ± 0.2	31.8 ± 0.4	7.0	2.01	3.31	6.36	8.05	12.9	13.4	Effect on mitochondrial membrane potential [4]: loss of the mitochondrial membrane potential; Selectivity index (SI) HT-29 [1]: 3.0; Selectivity index (SI) PC-3 [2]: 2.3
CC1(C)C2CC[C@]1(C)C(=O)/C2=C/c1ccoc1 [Compound 7, (1S,3E)-3-[(furan-3-yl)methylidene]-1,7,7-trimethylbicyclo[2.2.1]heptan-2-one]	1046 ± 3.3	> 100	> 100	> 100		0	0	0	1.81	3.12	5.97	
O=C1O[C@H]([C@@H](O)CO)C(O)=C1O [AA, Ascorbic acid, reference compound]	141 ± 3.5											
Triton X-100 [Triton X-100 1%, reference compound]												Hemolysis (%) (human erythrocytes; 10 µg/mL): 100%; Hemolysis (%) (human erythrocytes; 25 µg/mL): 100%; Hemolysis (%) (human erythrocytes; 50 µg/mL): 100%; Hemolysis (%) (human erythrocytes; 100 µg/mL): 100%; Hemolysis (%) (human erythrocytes; 200 µg/mL): 100%; Hemolysis (%) (human erythrocytes; 300 µg/mL): 100%
O=c1[nH]cc(F)c(=O)[nH]1 [Compound 5-FU, 5-fluorouracil, reference compound]		2.9 ± 0.7	16.4 ± 0.6	56.1 ± 0.5	2.5							Selectivity index (SI) HT-29 [1]: 48.3
CC1(C)C2CC[C@]1(C)C(=O)/C2=C/c1ccsc1 [Compound 11, (1S,3E)-1,7,7-trimethyl-3-[(thiophen-3-yl)methylidene]bicyclo[2.2.1]heptan-2-one]	1396 ± 3.8					0	0.77	5.25	7.2	11.2	13.2	
CC1(C)C2CC[C@@]1(C)C(=O)/C2=C/c1ccco1 [Compound 4, (1R,3E)-3-[(furan-2-yl)methylidene]-1,7,7-trimethylbicyclo[2.2.1]heptan-2-one]	1004 ± 2	> 100	> 100	> 100		15.7	18.2	20.1	31.8	41.5	49.7	Hemolysis, result in words (human erythrocytes): concentration dependent increase in hemolysis; also recorded: significant hemolysis
CC1(C)C2CC[C@@]1(C)C(=O)/C2=C/c1ccsc1 [Compound 12, (1R,3E)-1,7,7-trimethyl-3-[(thiophen-3-yl)methylidene]bicyclo[2.2.1]heptan-2-one]	1025 ± 3.5					5.9	6.81	7.92	9.41	10.2	12.5	Hemolysis, result in words (human erythrocytes): concentration dependent increase in hemolysis

Second part, led by results:

IC50 [5] [µM]	Molecule	IC50 [1] [µM]	IC50 [2] [µM]	IC50 [3] [µM]	Selectivity index (SI) AGS [3]	hemolysis at 30 min, 10 µg/mL (Hemolysis assay) [%]	hemolysis at 30 min, 25 µg/mL (Hemolysis assay) [%]	hemolysis at 30 min, 50 µg/mL (Hemolysis assay) [%]	hemolysis at 30 min, 100 µg/mL (Hemolysis assay) [%]	hemolysis at 30 min, 200 µg/mL (Hemolysis assay) [%]	hemolysis at 30 min, 300 µg/mL (Hemolysis assay) [%]	other results
1344 ± 3.4	CC1(C)C2CC[C@@]1(C)C(=O)/C2=C/c1ccoc1 [Compound 8, (1R,3E)-3-[(furan-3-yl)methylidene]-1,7,7-trimethylbicyclo[2.2.1]heptan-2-one]	> 100	> 100	> 100		0	2.53	6.29	8.5	9.74	12.2	
1301 ± 2.4	CC1(C)C2CC[C@]1(C)C(=O)/C2=C/c1cccs1 [Compound 5, (1S,3E)-1,7,7-trimethyl-3-[(thiophen-2-yl)methylidene]bicyclo[2.2.1]heptan-2-one]	87.5 ± 0.5	63.57 ± 0.6	43.2 ± 0.3	4.2	0	0	1.1	3.11	7.4	13.8	Effect on mitochondrial membrane potential [4]: loss of the mitochondrial membrane potential; Selectivity index (SI) HT-29 [1]: 2.1; Selectivity index (SI) PC-3 [2]: 3.0
1082 ± 1.7	CC1(C)C2CC[C@@]1(C)C(=O)/C2=C/c1cccs1 [Compound 6, (1R,3E)-1,7,7-trimethyl-3-[(thiophen-2-yl)methylidene]bicyclo[2.2.1]heptan-2-one]	> 100	> 100	> 100		6.36	7.07	16.8	21.6	26.7	29	Hemolysis, result in words (human erythrocytes): concentration dependent increase in hemolysis
953 ± 1.5	CC1(C)C2CC[C@]1(C)C(=O)/C2=C/c1ccco1 [Compound 3, (1S,3E)-3-[(furan-2-yl)methylidene]-1,7,7-trimethylbicyclo[2.2.1]heptan-2-one]	> 100	> 100	99.9 ± 0.2	1.85	6.75	8.31	17.9	23.6	28.2	35.3	Effect on mitochondrial membrane potential [4]: loss of the mitochondrial membrane potential; Hemolysis, result in words (human erythrocytes): concentration dependent increase in hemolysis
> 2630	CC12CCC(CC1=O)C2(C)C (stereo not drawn) [Compound 1, camphor, reference compound]	> 100	> 100	> 100						9.67	10.1	DPPH IC50 [6]: inactive; ABTS IC50 [5]: inactive; Hemolysis (%) (human erythrocytes; 10 µg/mL): 0%; Hemolysis (%) (human erythrocytes; 25 µg/mL): 0.06%; Hemolysis (%) (human erythrocytes; 50 µg/mL): 3.11%; Hemolysis (%) (human erythrocytes; 100 µg/mL): 4.80%
1146 ± 3.7	CC1(C)C2CC[C@@]1(C)C(=O)/C2=C/c1cc2ccccc2o1 [Compound 10, (1R,3E)-3-[(1-benzofuran-2-yl)methylidene]-1,7,7-trimethylbicyclo[2.2.1]heptan-2-one]	> 100	> 100	> 100		0	0.38	3.12	5.84	6.16	8.05	
